# Hep lipid drop: inhibitors of hepatocyte lipid droplet formation, primary screen, imaging, high-throughput imaging, BODIPY stain | AML12 mouse hepatocytes, oleate lipid droplets | inhibition, % at 6.5 µM | actives 0.4% (n = 240,000) | AID 1656, 2009;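 active = lipid droplet intensity inhibited by at least 50%, with more than 500 cells counted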
#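 Assay system: AML12 hepatocytes (mouse); Probe or stimulus: oleic acid at 100 µM to induce lipid droplet formation; Dosing: compound at 6.5 µM only; Schedule: compound with oleate, overnight; Detection: fluorescence imaging, 20x objective, two fields per well; Measure: % inhibition of lipid droplet signal.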
# Arr AP2 block: inhibitors of beta-arrestin/AP2 binding, primary screen, biochemical, GPCR trafficking, flow cytometry; beta-arrestin 1 C-terminal peptide binding to AP2 beta2-adaptin appendage (human); FITC-arrestin peptide / GST-AP2 beads; AP2 beta2 appendage carries R879A mutation; inhibition, % at 10 µM; actives 0.31% (n = 340,000);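 active = inhibition above a set limit, near 3 SD of compounds lacking own fluorescence, cut at about 54% in these data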;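 also: plate controls were DMSO wells for no effect and 5 µM unlabelled arrestin peptide for full effect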
#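 System: GST-AP2 R879A bound to glutathione beads, E. coli-expressed. Also added: 50 nM FITC-arrestin peptide. Schedule: compound with beads 12 min RT, then probe 1 h RT. Signal: bead flow cytometry, FITC channel. Read-out basis: percent response.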
# HGIII-sPLA2 inh: human group III sPLA2 inhibitors, primary screen, biochemical, QFRET, BODIPY PC-A2 liposome substrate. Group 3 secretory phospholipase A2 (Homo sapiens), Q9NZ20. AID 743126, 2013. inhibition, % at 12.2 µM. actives 0.56% (n = 370,000). QFRET BODIPY PC-A2 liposome hydrolysis, fluorescence;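 active = inhibition above mean plus 3 SD of compounds lying within the high and low control bounds, cut at about 19% in these data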;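 also: 0% = median of test compound wells and 100% = no enzyme DMSO wells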
# M18AAP inhibitor: PfM18AAP inhibitors, malaria aminopeptidase, primary screen, biochemical, QFRET, recombinant enzyme; inhibition, % at 7.35 µM; actives 1.2% (n = 290,000); H-Glu-NHMec fluorogenic cleavage;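 active = inhibition above the campaign mean inhibition over all tested compounds plus 3 SD, cut at about 28% in these data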;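 also: 0% = plate median of test compound wells and 100% = 2 mM ZnCl2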
# NRP1-CendR mod: modulators of CendR peptide binding to NRP-1, primary screen, biochemical, fluorescence polarization, uHTS; actives 0.85% (n = 360,000); inhibition, % at 25 µM; FAM-RPARPAR peptide binding to NRP-1;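 active = inhibition or corrected inhibition above about 18%, plus a signal ratio from 0.5 to 1.5, limit read from the data, passing the limit was not always enough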
# HTR2A ag: mouse Htr2a agonists via beta-arrestin recruitment, primary screen, cell-based, luminescence; 5-hydroxytryptamine receptor 2A (Mus musculus), P35363; CHO-K1 mHTR2A beta-arrestin complementation; percent of 30 µM serotonin response; activation, % at 7.6 µM; actives 0.66% (n = 360,000);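 active = activation above a run cutoff, the mean activation of all tested compounds plus 3 SD, cut at about 14% in these data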;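 also: 0% = plate median of compound wells and 100% = 30 µM serotonin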
# MOR ag counter: OPRM1 agonists via beta-arrestin recruitment, confirmation, counter-screen for mouse HTR2A agonist project, cell-based, luminescence, single concentration; shares compounds with HTR2A ag; U2OS OPRM1 beta-arrestin PathHunter; DMSO 0%, DAMGO 9.3 µM 100%; activation, % at 9.3 µM; actives 5.3% (n = 2,300);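 active = mean activation above the mean of DMSO-only wells plus 3 SD, cut at about 0.5% in these data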
# HTR2A ag conf: mouse HTR2A agonists, beta-arrestin recruitment, confirmation, cell-based, luminescence, CHO-K1 PathHunter, triplicate | shares compounds with HTR2A ag | activation, % at 7.6 µM | DMSO 0%, 30 µM serotonin 100% | AID 624381, 2012 | actives 19% (n = 2,300);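 active = mean activation across triplicates above the hit threshold derived in the original primary screen, cut at about 15% in these data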
# Active calls of the source: *; . = no result given; ! = a repeat was not active. An excerpt weighted towards active compounds, which were near 3.3% of everything screened.
SMILES,Hep lipid drop,Arr AP2 block,HGIII-sPLA2 inh,M18AAP inhibitor,NRP1-CendR mod,HTR2A ag,MOR ag counter,HTR2A ag conf
CC(=O)c1cccc(OCC(O)CNCC2COc3ccccc3O2)c1 (configuration not stated),.,7,-4,1,10,26*,0,59*
O=P(c1ccccc1)(c1ccccc1)c1cnc2ccccn12,.,.,1,.,.,.,.,.
Cc1ccc(NC(=S)NNC(=O)c2cccc([N+](=O)[O-])c2)cc1Cl,0,-11,18,11,2,-4,.,.
CCCc1cnc(N2CCN(C(=S)NC)CC2)nc1,24,14,10,0,-6,17*,-1,1
O=c1c2ccccc2nc(-c2ccc([N+](=O)[O-])cc2)n1O,2,-8,-4,2,-4,16*,0,-2
O=C(c1ccccc1F)N1CCN(Cc2nc3sc4c(c3c(=O)[nH]2)CCCC4)CC1,-1,-9,-12,3,3,16*,-1,-4
CC1OC(OC2C(Oc3c(-c4ccc(O)cc4)oc4cc(O)cc(O)c4c3=O)OC(COC3O[C@@H](C)[C@H](O)[C@@H](O)C3O)C(O)C2O)C(O)C(O)C1O (some centres not stated),.,7,0,.,8,1,.,.
CN(C(=O)COC(=O)c1ccc2c(c1)OCCO2)C1CCCCC1,.,-9,-7,.,2,-3,.,.
CN(CC(=O)Nc1ccc(F)c(F)c1F)C(=O)CN1C(=O)C2CCCCC2C1=O (configuration not stated),4,-2,8,4,4,15*,-1,-4
O=C(Nc1ccccc1)C(O)C(O)C(=O)Nc1ccccc1 (configuration not stated),8,-1,4,2,-12,24*,-1,-3
COc1cc(NC(=O)CSc2nc(C)cc(=O)[nH]2)cc(OC)c1,.,.,9,.,.,.,.,.
CC(=O)Nc1ccc(NC(=O)c2cc(-n3cnnc3)ccc2Cl)cc1,.,-6,3,5,12,16*,0,-4
CCc1ccc(OCC(O)CN2CCN(c3ccccc3)CC2)cc1 (configuration not stated),.,28,6,2,0,15*!,0,29*
Cc1ccc(N(CCC#N)C(=O)COC(=O)C2=COCCO2)cc1,.,2,6,.,-10,1,.,.
C=CCn1c(SCC(=O)NC2CCCCC2)nnc1-c1ccccn1,20,-8,1,4,14,14*,-1,-1
Oc1ccc(C[C@H]2CNC(=S)N2CC2CCCN2C[C@H](Cc2ccccc2)N2C[C@H](Cc3ccc(O)cc3)N(CC3CCCCC3)C2=S)cc1 (some centres not stated),.,.,2,.,-5,-7,.,.
Cc1c(C)c2ccc(OCC(=O)Nc3ccccn3)cc2oc1=O,-6,33,1,1,-8,18*,-1,-3
CC(C)(C)N=C1SCC(C)(/C=N/O)S1 (configuration not stated),.,-3,-5,2,-8,17*,-1,-2
C[C@H]1C2CC(OC(=O)Nc3ccccc3C(F)(F)F)C(C2)[C@H]2CCCCN21 (some centres not stated),.,.,-1,.,.,.,.,.
COc1ccc(S(=O)(=O)N2CCOCC2)cc1NC(=O)c1ccc2c(c1)OCO2,.,0,1,.,6,-2,.,.
Brc1ccc(CN2CCCc3nc(-c4ccccc4)ccc32)cc1,.,.,8,.,.,.,.,.
CCC(=O)Nc1cccc(-c2cc3ccccc3oc2=O)c1,0,5,1,-14,-8,-1,.,.
COc1ccc(S(=O)(=O)N2CCCCC2)cc1NC(=O)c1ccc(OC)c(OC)c1,.,1,0,.,9,15*,-1,-4

# Screening data from PubChem BioAssay.
